The EternaBench riboswitch data

Tested on: MS2 coat protein
Test: apparent Kd, MS2 coat protein; higher = weaker binding; RNA-MaP array; FMN 200 µM where present
In short: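 Two titrations, one without ligand and one with constant ligand, were run with SNAP-549-labelled MS2 coat protein from 0.7 or 1.5 nM, doubling to 3 µM. The targets were designs transcribed by stalled E. coli RNA polymerase on Illumina sequencing-chip clusters, in 100 mM Tris-HCl pH 7.5, 80 mM KCl, 4 mM MgCl2, BSA, DTT, yeast tRNA and Tween-20. The apparent Kd is the median of filtered per-cluster binding-curve fits, with green signal normalised to red-channel RNA signal and control-cluster median Fmax.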

[1] = designed as: OFF switch for flavin mononucleotide, no ligand
[2] = ligand present: flavin mononucleotide, designed as: OFF switch for flavin mononucleotide
[3] = designed as: ON switch for flavin mononucleotide, no ligand
[4] = ligand present: flavin mononucleotide, designed as: ON switch for flavin mononucleotide

Sequence	apparent Kd [1] [µM]	apparent Kd [2] [µM]	apparent Kd [3] [µM]	apparent Kd [4] [µM]
AUGGGCUAGGAGAAGGGCUAGAGUGUGAUAUAUUUGCCCGCGAGCACAUGAGGAUCACCCAUGUAGCAGGAUAUCCAAGCCGGU	0.00743	0.018		
AUUAUAUAGACAGGAUAUUGAUUAUUAUUUUAACAUGAGGAUCACCCAUGUAGCCUUAUGUAUAGCAAGAAGGGUCAUUUAUUA	0.135	0.206		
UCUUAUUGCAAGGAUAUGCUUUUUAUUUCUUUUGCAGAAGGUGCAACAUGAGGAUCACCCAUGUUUCCGGGCAU	0.016	0.028		
AACUCACAUGAGGAUCACCCAUGUGAGGAUAUGAUACUAUGUACUUCGGUACAUAGUAUCAGAAGGCAUGUGGG	0.0505	0.0281		
GCGGUCAACGUAGGAUAUCUUCAGCCACAGCGCAUUGCUGUACAUGAGGAUCACCCAUGUCCUGGAGAGAAGGACGGACGGCAG			0.123	0.0342
UUUAUUUAGGCAGGAUAUACAUGUAUAUAUAUUUCUUUAUAUCUUAUUACAUGAGGAUCACCCAUGUAGAAGGGCCUUAUUAUA	0.0173	0.0236		
GUCAGCUCGUGAGGAUAUACAACACUGCUUCGGCAGUGUCUUAAGAUCACAUGAGGAUCACCCAUGUAGAAGGCACGAGCUGAU	0.00898	0.168		
GGGUACAUCGGAGGAUAUCAUGUAAAUACAUGAGGAUCACCCAUGUCGUACGAGAGUACGGAGAUUGAGAAGGCCGAUGUACCG			0.0249	0.0153
GUGUAGAUAGGAUAUGCUGGAAUCUAGCGAAGCUAGGUUCCACAUGAGGAUCACCCAUGUAGAAGGGUCUACAC	0.2	0.054		
CUUUUGUGAGGAUAUCAGUAGUAAAAAAAUAAUAUUACUACUGAGAAGGCACAUGAGGAUCACCCAUGUUCCUC	0.036	0.276		
AUAAAACAUGAGGAUCACCCAUGUCAACAAAGUCGAGGAUAUGGGCAAAUAAAAUAAGAACCAGAAGGCGAAUUAU			0.21	0.0386
GUGAGGUCAGGAUAUGCAUGGCGGGACUUGCGUCGUGGCGUGGAGAAGGGACAUGAGGAUCACCCAUGUGGAGA	0.073	0.0631		
UUGCCUCAGAACAUGAGGAUCACCCAUGUGCUGCGGGCAACGUAGGAUAUGAUGGUAUGAUACCGUCAGAAGGAUGAUGGUACC			0.00586	0.00532
CUGCGGGCCAUAGGAUAUGCGCAGAAUUAGCAAGCAGAAGGGUGGAUCGUACAAUAAUAACUACAUGAGGAUCACCCAUGUGCU			0.235	0.0561
UACAGACAUGAGGAUCACCCAUGUGAGGAUAUCGGUACCGAUGGCAUAAUCUGCUCGGCGAGAAGGCACAGUGU	0.028	0.0484		
GUCAGCUCGUGAGGAUAUACAUGUGCUGGAGACAGCAUUAUAUUUUUCACAUGAGGAUCACCCAUGUAGAAGGCACGAGCUGAU	0.0165	0.0274		
AGCGACCAAGGAUAUACAUGAGGAUCACCCAUGUCGGCGACCUUCCUGGGAUUUCUUAGUAGAAGGUGGUCAAU	0.0427	0.0869		
GGUGCGUUUGUGAGGAUAUGCUGGUCCUUGGAUCAGCAGAAGGCACAUGAGGAUCACCCAUGUGGUGUCGUACC	0.447	0.0473		
AAAAAGUCAGGAUAUCGGAAAAAAAAAAAAAAAAGGAGAAACGAGAAGGGACAUGAGGAUCACCCAUGUAAAAA	0.051	0.0467		
CUCGUGUGAGGAUAUCUAUUCCACGGACGGGAGUCUUGAUGAGAGAAGGCACAUGAGGAUCACCCAUGUAAUAA	0.14	0.0867		
AUCAGCUCGUCAGGAUAUACGUCUCUGCGUCAGCAGUGUGGUAAGAUCACAUGAGGAUCACCCAUGUAGAAGGGACGAGCUGAU	0.0428	0.691		
AGCUACGUUUCGUAGCAGUGUCAUCGAGAAGGCUCAUAUACAUGAGGAUCACCCAUGUUAACAUGGGAGGAUAUCGAUGAUACA			0.0503	0.00664
UUCGUGUAAGGAUAUACGACCCAUCCCAUUGGGAUGGACACGUAGAAGGUACAUGAGGAUCACCCAUGUGCUCC	0.0273	0.135		
AUAUCCGAAGCAGGAUAUCGACGAGGUGUCGAGAUAGAGCGUACUCACAUGAGGAUCACCCAUGUCGAGAAGGGCUAUAGGAUA	0.0222	0.0834		

Sequence	apparent Kd [1] [µM]	apparent Kd [2] [µM]	apparent Kd [3] [µM]	apparent Kd [4] [µM]
GAUUAACAUGAGGAUCACCCAUGUGAGGAUAUGGAAUGGCUCAUUGUCUGAUUUCCGUCUAGAAGGCACAUCUU	0.0467	0.045		
AGUUGUUCAGGAUAUGGUGUGUUAUACAUGAGGAUCACCCAUGUGGGUCCUGGUUUGGCCUCAGAAGGGAAUGUUA	0.476	0.449		
UGGCGCAUGUGAGGAUAUAAUGGGUAGUAACUAUUAGAAGGUACAUGAGGAUCACCCAUGUACUUGGGUUUAUCAGGAACUCCU	0.00702	0.0067		
GUCAGCUCGUGAGGAUAUACAACACUGCUUCGGCAGUGUAUUAAGAUUACAUGAGGAUCACCCAUGUAGAAGGCACGAGCUGAU	0.00501	0.00695		
ACAUGAGGAUCACCCAUGUAAAGCGAGGAUAUUUCACUGCACAUGAGGUUCGCCCAUGUUCUGCGGAAGAAGGUGCAAAUAAUU				0.0281
UAAACACCCUCAUGUACCUGAGGACAUGAGGAUCACCCAUGUAAGGAUAUAGCCAUUAAAUCUAACUAGAAGGUAUAGGAAAUC	0.865	0.529		
GUGAAACAUGAGGAUCACCCAUGUGAGGAUAUGUUUUAGUACUGCUGACAGUACAUCUAUAGAAGGCACAAUGG	0.0348	0.0548		
GGCGUGUUAGGAUAUCGCGGCGGCGGCGUUUGUUGUUGUUGUGAGAAGGAACAUGAGGAUCACCCAUGUGCGCC	0.0184	0.0274		
CGAUUUUUGAUCCGUUUUUUCUACAUGAGGAUCACCCAUGUGCAGGAUAUCGUGGUGUUUUACUACGAGAAGGGCAAUUUCACG	0.0848	0.198		
CUUAUGUGAGGAUAUCAGUAGUAAAAAAAUAAAAUUACUACUGAGAAGGCACAUGAGGAUCACCCAUGUGUCUC	0.0204	0.0222		
GUUCAACAUGAGGAUCACCCAUGUAGAAGGCGCUCCGACAUUUUGUAGAACGAGGUGGGUGCGGGCGAGGAUAUACGUGGCGCU	0.0484	0.0896		
UAUAUGUCAGGAUAUCGAUUGGAAUGGAAUUUAGUUUUGGUCGAGAAGGGACAUGAGGAUCACCCAUGUUCCUC	0.0309	0.134		
GCCUGCUGGCGAGGAUAUUCUGUGCGGUUCCGGCUCGUGUCUGUUACAUGAGGAUCACCCAUGUAGGAGAAGGUGUCUGUGGCC	0.00475	0.00501		
CGAGUUUUUGAGAAGGCAUAAUAUAUAAUACCACAUGUUUACAUGAGGAUCACCCAUGUUUCCUAUGAGGAUAUCAGAAUAUCG	0.0161	0.0144		
ACAUGAGGAUCACCCAUGUAAAAUUAGGAUAUAUGACUGCACAUGAGGUUCACCCAUGUUCUACCGUAGAAGGGAUAAAUAAUU			0.0711	0.0756
AUUGUUAAGUUAGGAUAUAGUAAAAUAAUUUAAUUAGAAGGAGCUCACAUGAGGAUCACCCAUGUAAGAGGAUCACCCAUGUAU	0.0235	0.0189		
UUACCUCAUGAGAAGGACAUGAGGAUCACCCAUGUAGGAUAUCGUGGGACACUGGUAUUGAAUCUUCGGAUUCAAUACCUGUGU			0.465	0.029
AUGAGAGCAGGAUAUGCAGGUGUGCCGGAAGAAAGAAGAGGACAUGAGGAUCACCCAUGUAGAAGGGCUAACCC	0.0411	0.0198		
AAAUAAGUUGCAGGAUAUUAUUUUUGAUAAAUAUAAGAAGGGCAACAAACCUCACAUGAGGAUCACCCAUGUACCCAUGUAUCU	0.0655	0.03		
AGAAACUACGAGAAGGACAUGUGAACCUUCAAUUACAUGAGGAUCACCCAUGUAGGAUAUCGUAGUUUCAGGAUCGUGAGAUCA	0.0167	0.115		
CACGUACAUGAGGAUCACCCAUGUUAGGAUAUGUUUACCGGAAGGCAUUCUUGGGUAAACAGAAGGGACGAAAC	0.0225	0.0318		
UGUCCAUAGCAGAAGGACAUAAAUACAUGACCAAACAUGAGGAUCACCCAUGUAGGAUAUGCUAUGGACUAAGAGCGAAAGCUC	0.0066	0.00931		
GUCAAAACCAUACUGGUCGACGGUCAGGAUAUACAUGAGGAUCACCCAUGUGCUAUUGAUACUAUGUAGAAGGGACCCACCGCA	0.0162	0.03		
ACUUCACAUGAGGAUCACCCAUGUCAGGCCGGACUAGGAUAUUAUCAUGCAGCGUGACCGUGAGAAGGAGUUGGAU			0.11	0.114
